{"source": "ChEMBL document CHEMBL4428023", "about": "“1,4-Dihydropyridines Active on the SIRT1/AMPK Pathway Ameliorate Skin Repair and Mitochondrial Function and Exhibit Inhibition of Proliferation in Cancer Cells” (J Med Chem, 2016)", "key": {"NCI-H1299": {"test_system": "NCI-H1299", "assay": "Antiproliferative activity against human NCI-H1299 cells assessed as cell viability after 72 hrs by MTT assay", "format": "functional, cell-based", "details": "NCI-H1299, 72 h", "method_in_brief": "(§1)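 Cells grown in RPMI with 10% fetal calf serum and penicillin, seeded in sextuplicate at 3 × 10^3 cells/well. After 24 h, cells were exposed 72 h to 5–200 µM. Viability was measured by MTT and expressed as treated/untreated × 100. IC50 was calculated from three independent experiments, reported as mean ± SD.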"}, "Mus musculus [1]": {"test_system": "Mus musculus", "assay": "Wound healing activity in CD1 mouse assessed as increased wound closure at 1 uM administered topically on wound everyday for 14 days by biopsy punch assay", "format": "functional, organism-based", "method_in_brief": "(§2)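 Male CD1 mice, 8 weeks old, anaesthetized i.p. with medetomidine 1 mg/kg plus ketamine 75 mg/kg, then biopsy-punch wounded. Compound (1 µM) in 20 µL saline applied directly to the wound daily for 14 days; solvent-treated group as control. Epithelial gap and % wound closure followed over time.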"}, "[2]": {"target": "T1, NAD-dependent protein deacetylase sirtuin-1 (Homo sapiens) (UniProt Q96EB6)", "T1 sequence (whole entry)": "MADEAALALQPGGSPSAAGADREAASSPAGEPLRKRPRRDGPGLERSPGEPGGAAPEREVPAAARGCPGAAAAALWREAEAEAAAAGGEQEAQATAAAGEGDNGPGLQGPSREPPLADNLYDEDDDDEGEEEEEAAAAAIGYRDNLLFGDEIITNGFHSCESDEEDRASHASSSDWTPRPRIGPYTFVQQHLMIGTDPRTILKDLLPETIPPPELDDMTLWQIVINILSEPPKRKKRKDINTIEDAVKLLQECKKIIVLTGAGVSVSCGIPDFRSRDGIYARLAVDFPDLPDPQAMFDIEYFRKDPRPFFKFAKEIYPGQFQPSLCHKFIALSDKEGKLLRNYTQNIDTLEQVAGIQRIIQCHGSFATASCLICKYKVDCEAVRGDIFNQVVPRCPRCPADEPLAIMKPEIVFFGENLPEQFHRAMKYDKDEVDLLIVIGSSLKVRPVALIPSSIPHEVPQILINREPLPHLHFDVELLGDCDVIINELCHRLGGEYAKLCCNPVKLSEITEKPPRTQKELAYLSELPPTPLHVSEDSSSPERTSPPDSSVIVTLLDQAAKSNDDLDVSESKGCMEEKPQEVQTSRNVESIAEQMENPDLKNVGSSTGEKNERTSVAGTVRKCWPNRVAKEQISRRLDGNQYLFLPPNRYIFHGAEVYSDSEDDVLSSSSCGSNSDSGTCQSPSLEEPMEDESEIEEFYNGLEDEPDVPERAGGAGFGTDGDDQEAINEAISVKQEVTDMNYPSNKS", "assay": "Activation of SIRT1 in […] at 1 uM by fluorimetric assay", "format": "cell-free", "details": "HaCaT, TDE = time-dependent effect"}, "C2C12 [3]": {"test_system": "C2C12", "assay": "Activation of AMPK/SIRT1 in mouse C2C12 cells assessed as increase in mitochondrial density at 30 uM after 16 hrs by Mitotracker Green staining-based confocal microscopy", "format": "cell-based", "method_in_brief": "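Murine C2C12 myoblasts plated on coverslips and grown overnight at 37 °C, 5% CO2. Then switched to serum-free HBSS, pH 7.4, and treated 16 h at 30 µM, alone or with 5 µM compound C or EX-527. Mitotracker Green (200 nM final) added for the last 30 min. Cells fixed in 4% paraformaldehyde, permeabilized and imaged by confocal microscopy, with settings fixed on untreated cells. Plate fluorescence also quantified.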"}, "HaCaT": {"test_system": "HaCaT", "assay": "Activation of AMPK/SIRT1 in human HaCaT cells assessed as nitric oxide production at 10 uM incubated for 1 hr in presence of compound C by DAF-2D staining-based fluorescence assay", "format": "cell-based", "method_in_brief": "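HaCaT cells in DMEM with 10% FBS. DHP (10 µM) given for 1 h alone or together with 10 µM AMPK inhibitor compound C or 10 µM SIRT1 inhibitor EX-527. Intracellular NO read by flow cytometry after loading with 5 µM DAF-2D in medium (ex 485/em 538 nm). Expressed as % DAF-positive cells versus DMSO.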"}, "Mus musculus [4]": {"test_system": "Mus musculus", "assay": "Wound healing activity in CD1 mouse assessed as decrease in epithelial gap at 1 uM administered topically on wound everyday for 14 days by biopsy punch assay", "format": "functional, organism-based", "method_in_brief": "as §2"}, "C2C12 [5]": {"test_system": "C2C12", "assay": "Activation of AMPK/SIRT1 in mouse C2C12 cells assessed as increase in mitochondrial density at 30 uM after 16 hrs by Mitotracker Green staining-based confocal microscopy in presence of compound C", "format": "cell-based", "method_in_brief": "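C2C12 myoblasts plated overnight, then in serum-free HBSS pH 7.4 and treated 16 h at 30 µM, alone or with 5 µM inhibitor (EX-527 or compound C). Mitotracker Green at 200 nM final was added for the last 30 min. Cells were fixed in 4% paraformaldehyde, permeabilized with Triton X-100 and imaged by confocal microscopy with fixed settings. Alternatively, mitochondrial fluorescence was quantified in plates.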"}, "HCT-116": {"test_system": "HCT-116", "assay": "Antiproliferative activity against human HCT116 cells assessed as cell viability after 72 hrs by MTT assay", "format": "functional, cell-based", "details": "HCT-116, 72 h", "method_in_brief": "as §1"}}, "note": "pIC50: −log10 of the molar value. Calls of active or inactive are those of the source. The calls are words filed in the database; no cut-off is given here."}
{"smiles": "CCOC(=O)C1=CN(C(=O)c2ccccc2)C=C(C(=O)OCC)C1c1ccccc1", "values": [{"measurement": "pIC50", "setting": "NCI-H1299", "result": 3.90}, {"measurement": "Activity", "setting": "Mus musculus [1]", "result": "Active"}, {"measurement": "Activity", "setting": "[2]", "result": "Tde"}, {"measurement": "Activity", "setting": "C2C12 [3]", "result": "Active"}, {"measurement": "Activity", "setting": "HaCaT", "result": "inactive"}, {"measurement": "Activity", "setting": "Mus musculus [4]", "result": "Active"}, {"measurement": "Activity", "setting": "C2C12 [5]", "result": "inactive"}, {"measurement": "pIC50", "setting": "HCT-116", "result": 4.21}]}
